ChEMBL document CHEMBL4342410, “Design and Discovery of N-(3-(2-(2-Hydroxyethoxy)-6-morpholinopyridin-4-yl)-4-methylphenyl)-2-(trifluoromethyl)isonicotinamide, a Selective, Efficacious, and Well-Tolerated RAF Inhibitor Targeting RAS Mutant Cancers: The Path to the Clinic” (J Med Chem, 2020)
Converted amounts (≈) assume the structure as drawn. The source made the active and inactive calls. The calls are words filed in the database; no cut-off is given here.

Assays:
[1] = Apparent permeability across basolateral to apical side in human Caco2 cells at pH 7.4 by LC/MS/MS analysis; type: ADME, cell-based; details: Caco-2, pH 7.4
[2] = Solubility of compound in pH 6.8 Cl-free PBS buffer by shake-flask assay; type: physicochemical
Method in brief: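 Shake-flask solubility measured in chloride-free PBS at pH 6.8.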

[3] = Intrinsic clearance in human liver microsomes; type: ADME, Microsome; details: read-out: CLH
Calu-6 = test: Antiproliferative activity against human Calu6 cells harboring KRAS Q61K mutant assessed as reduction in cell viability after 72 hrs by CellTiter-Glo assay; type: functional, cell-based; details: Calu-6, 72 h
[4] = Drug level in rat hepatocytes treated with RAF709 at 10 uM measured after 3 hrs by LC-MS/MS analysis; type: ADME, cell-based, Hepatocyte
[5] = Drug level in dog hepatocytes treated with RAF709 at 10 uM measured after 3 hrs by LC-MS/MS analysis; type: ADME, cell-based, Canis lupus familiaris, Hepatocyte
[6] = Drug level in human hepatocytes treated with RAF709 at 10 uM measured after 3 hrs by LC-MS/MS analysis; type: ADME, cell-based, Hepatocyte
[7] = Apparent permeability across apical to basolateral side in human Caco2 cells at pH 7.4 by LC/MS/MS analysis; type: ADME, cell-based; details: Caco-2, pH 7.4
[8] = target: T1, RAF proto-oncogene serine/threonine-protein kinase (Homo sapiens, UniProt P04049); test: Inhibition of CRAF in human Calu6 cells assessed as reduction MEK phosphorylation measured after 1 hr by sandwich ELISA; type: cell-based
[9] = target: RAF proto-oncogene serine/threonine-protein kinase (Homo sapiens, UniProt P04049, Y340E/Y341E); test: Inhibition of CRAF Y340E/Y341E mutant (unknown origin) using human MEK1 K97R mutant as substrate pretreated for 30 mins followed by substrate addition measured after 40 mins by alphascreen assay
Cytochrome P450 3A4 = Cytochrome P450 3A4 (Homo sapiens, UniProt P08684); test: Time dependent inhibition of CYP3A4 in human liver microsomes assessed as inactivation rate constant at 10 uM using midazolam as substrate incubated prior to substrate addition and measured after 6 mins in presence of NADPH; type: ADME; details: 0.1 h
Method in brief: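 Human liver microsomes (0.5 mg/mL) preincubated with test compound at 10 µM and 1 mM NADPH in phosphate buffer at 37 °C for 0, 5, 15 and 30 min. Mixture then diluted 20-fold and incubated with midazolam (20 µM) at 37 °C for 6 min to measure residual CYP3A4 activity. kobs taken as the initial rate of decline of activity versus preincubation time.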

[10] = Stimulation of BRAF-CRAF dimerization in human HCT116 cells measured after 2 hrs by NanoBit luciferase complementation assay; type: cell-based
[11] = target: T1, RAF proto-oncogene serine/threonine-protein kinase; test: Activation of CRAF in human Calu6 cells assessed as induction of MEK phosphorylation at 3 uM measured after 1 hr by sandwich ELISA; type: cell-based
[12] = target: T1, RAF proto-oncogene serine/threonine-protein kinase; test: Inhibition of CRAF in human Calu6 cells assessed as reduction MEK phosphorylation up to 24 uM measured after 1 hr by sandwich ELISA; type: cell-based
[13] = Stability in human hepatocytes assessed as parent compound remaining at 10 uM measured after 3 hrs by LC-MS/MS analysis; type: ADME, cell-based, Hepatocyte; details: read-out: Stability
[14] = Stability in rat hepatocytes assessed as parent compound remaining at 10 uM measured after 3 hrs by LC-MS/MS analysis; type: ADME, cell-based, Hepatocyte
[15] = Drug metabolism in human hepatocytes assessed as amide hydrolysis at 10 uM measured after 3 hrs by LC-MS/MS analysis; type: ADME, cell-based, Hepatocyte
[16] = Stability in dog hepatocytes assessed as parent compound remaining at 10 uM measured after 3 hrs by LC-MS/MS analysis; type: ADME, cell-based, Canis lupus familiaris, Hepatocyte; details: read-out: Stability
[17] = Drug metabolism in rat hepatocytes assessed as amide hydrolysis at 10 uM measured after 3 hrs by LC-MS/MS analysis; type: ADME, cell-based, Hepatocyte

Chain of RAF proto-oncogene serine/threonine-protein kinase (Homo sapiens, UniProt P04049, Y340E/Y341E) (P04049 whole entry Y340E/Y341E): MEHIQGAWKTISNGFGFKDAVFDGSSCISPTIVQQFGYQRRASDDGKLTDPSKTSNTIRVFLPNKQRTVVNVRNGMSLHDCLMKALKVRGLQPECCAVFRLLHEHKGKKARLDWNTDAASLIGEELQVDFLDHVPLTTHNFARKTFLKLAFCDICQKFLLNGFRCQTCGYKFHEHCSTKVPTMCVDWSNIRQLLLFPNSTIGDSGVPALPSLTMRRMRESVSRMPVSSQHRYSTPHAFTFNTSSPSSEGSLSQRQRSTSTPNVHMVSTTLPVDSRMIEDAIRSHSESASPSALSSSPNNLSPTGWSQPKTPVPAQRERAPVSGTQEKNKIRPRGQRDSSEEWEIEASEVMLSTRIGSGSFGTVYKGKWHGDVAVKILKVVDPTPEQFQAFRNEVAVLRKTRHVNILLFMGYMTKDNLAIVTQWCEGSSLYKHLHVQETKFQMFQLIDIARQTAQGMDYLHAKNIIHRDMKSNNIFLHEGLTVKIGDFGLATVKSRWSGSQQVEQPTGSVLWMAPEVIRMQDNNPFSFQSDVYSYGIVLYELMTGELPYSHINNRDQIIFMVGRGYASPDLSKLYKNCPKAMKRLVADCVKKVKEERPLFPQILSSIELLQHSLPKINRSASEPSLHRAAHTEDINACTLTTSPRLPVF
T1 sequence (P04049 whole entry): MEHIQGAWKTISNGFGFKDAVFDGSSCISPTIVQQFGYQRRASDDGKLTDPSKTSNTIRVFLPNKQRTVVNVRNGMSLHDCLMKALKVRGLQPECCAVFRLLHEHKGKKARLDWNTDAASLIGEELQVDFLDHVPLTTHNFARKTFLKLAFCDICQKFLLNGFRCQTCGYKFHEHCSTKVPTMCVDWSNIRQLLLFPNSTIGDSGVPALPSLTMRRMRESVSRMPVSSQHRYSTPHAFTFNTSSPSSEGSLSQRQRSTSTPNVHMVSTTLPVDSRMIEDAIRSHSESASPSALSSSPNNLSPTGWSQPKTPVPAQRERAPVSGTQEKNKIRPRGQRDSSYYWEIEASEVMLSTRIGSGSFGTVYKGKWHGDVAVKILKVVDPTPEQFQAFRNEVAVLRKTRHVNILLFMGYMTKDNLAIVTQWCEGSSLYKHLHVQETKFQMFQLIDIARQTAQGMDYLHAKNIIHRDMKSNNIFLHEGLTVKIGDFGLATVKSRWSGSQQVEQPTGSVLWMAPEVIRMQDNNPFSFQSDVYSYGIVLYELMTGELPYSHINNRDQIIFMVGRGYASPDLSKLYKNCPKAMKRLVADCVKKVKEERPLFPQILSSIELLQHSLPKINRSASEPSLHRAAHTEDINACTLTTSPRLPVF
Chain of Cytochrome P450 3A4 (P08684 whole entry): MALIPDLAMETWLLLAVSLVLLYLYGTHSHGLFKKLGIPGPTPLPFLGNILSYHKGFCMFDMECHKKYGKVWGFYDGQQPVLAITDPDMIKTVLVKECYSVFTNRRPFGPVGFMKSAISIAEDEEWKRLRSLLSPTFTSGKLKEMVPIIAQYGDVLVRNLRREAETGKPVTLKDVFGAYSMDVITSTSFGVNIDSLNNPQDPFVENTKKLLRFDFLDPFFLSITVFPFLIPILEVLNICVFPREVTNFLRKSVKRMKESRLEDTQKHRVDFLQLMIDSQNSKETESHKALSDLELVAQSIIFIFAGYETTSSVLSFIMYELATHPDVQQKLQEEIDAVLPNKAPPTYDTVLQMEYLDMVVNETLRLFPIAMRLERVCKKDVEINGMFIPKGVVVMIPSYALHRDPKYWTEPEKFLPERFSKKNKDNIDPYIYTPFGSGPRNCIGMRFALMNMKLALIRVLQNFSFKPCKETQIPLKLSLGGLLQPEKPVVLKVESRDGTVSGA

Papp B→A [1] | solubility thermodynamic [2] | microsomal CLint [3] | EC50 (Calu-6) | Drug uptake [4] | Drug uptake [5] | Drug uptake [6] | Papp A→B [7] | EC50 [8] | SMILES | further results
– | – | – | – | Active | Active | Active | – | – | Cc1ncc(N)cc1-c1cnc(OC2CCOCC2)c(N2CCOCC2)c1 | –
300 nm/s | 2.1 µM (≈ 1.05 µg/mL) | 48 µL/min/mg | 0.16 µM | – | – | – | 80 nm/s | 0.061 µM | Cc1ccc(NC(=O)c2cccc(C(F)(F)F)c2)cc1-c1cc(N2CCOCC2)nc(NCCO)n1 | IC50 [9]: 0.0002 µM
– | – | – | – | Active | Active | Active | – | – | Cc1ncc(NC(=O)c2cccc(C(F)(F)F)c2)cc1-c1cnc(OC2CCOCC2)c(N(CCO)CCO)c1 | –
– | 43 µM (≈ 24.6 µg/mL) | 302 µL/min/mg | 1.76 µM | – | – | – | – | 0.021 µM | CO[C@H]1COCC[C@@H]1Oc1ncc(-c2cc(NC(=O)c3cccc(C(F)(F)F)c3)cnc2C)cc1N1CCOCC1 | IC50 [9]: 0.0017 µM
510 nm/s | 59.6 µM (≈ 32.4 µg/mL) | 7.7 µL/min/mg | 0.88 µM | – | – | – | 44 nm/s | 0.008 µM | Cc1ncc(NC(=O)c2cccc(C(F)(F)F)c2)cc1-c1cc(N2CCOCC2)c(OC2CCOCC2)nn1 | –
– | – | – | – | Active | Active | Active | – | – | Cc1ncc(NC(=O)c2cccc(C(F)(F)F)c2)cc1-c1cnc(OC(CCO)CCO)c(N2CCOCC2)c1 | –

Second part, the compound before the results:

SMILES | Papp B→A [1] | solubility thermodynamic [2] | microsomal CLint [3] | EC50 (Calu-6) | Drug uptake [4] | Drug uptake [5] | Drug uptake [6] | Papp A→B [7] | EC50 [8] | further results
Cc1ccc(NC(=O)c2cccc(C(F)(F)F)c2)cc1-c1cc(N2CCOCC2)ncn1 | 410 nm/s | 13 µM (≈ 5.75 µg/mL) | 43.3 µL/min/mg | 5.28 µM | – | – | – | – | – | –
[2H]C1(Oc2ncc(-c3cc(NC(=O)c4cccc(C(F)(F)F)c4)cnc3C)cc2N2CCOCC2)CCOCC1 | – | 104 µM (≈ 56.5 µg/mL) | 88 µL/min/mg | 0.4 µM | – | – | – | – | – | –
Cc1ccc(NC(=O)c2ccnc(C(F)(F)F)c2)cc1-c1cc(NCCO)nc(N2CCOCC2)c1 | 530 nm/s | 36.3 µM (≈ 18.2 µg/mL) | 20.5 µL/min/mg | 0.51 µM | – | – | – | 50 nm/s | 0.008 µM | K (Cytochrome P450 3A4): 0.035 min⁻¹; IC50 [9]: 0.0006 µM
Cc1ncc(NC(=O)c2cccc(C(F)(F)F)c2)cc1-c1cnc(O[C@H]2CCOC[C@H]2F)c(N2CCOCC2)c1 | 200 nm/s | 25 µM (≈ 14 µg/mL) | 65.5 µL/min/mg | 0.34 µM | – | – | – | 160 nm/s | – | –
CC(C)(C)c1nc(-c2cccc(NS(=O)(=O)c3c(F)cccc3F)c2F)c(-c2ccnc(N)n2)s1 [DABRAFENIB] | – | – | – | – | – | – | – | – | – | EC50 [10]: Not Active; Activity [11]: Active; inhibition [12]: inactive
Cc1ccc(NC(=O)c2ccnc(C(C)(C)C#N)c2)cc1-c1cc(N2CCOCC2)c(=O)n(C)n1 | 490 nm/s | 33.9 µM (≈ 16 µg/mL) | 15.5 µL/min/mg | 1.35 µM | – | – | – | 63 nm/s | 0.052 µM | –
Cc1ncc(NC(=O)c2ccnc(C(C)(F)F)c2)cc1-c1cc(NCCO)nc(N2CCOCC2)c1 | 340 nm/s | 730 µM (≈ 364 µg/mL) | 10.4 µL/min/mg | 6.22 µM | – | – | – | 30 nm/s | 0.027 µM | K (Cytochrome P450 3A4): 0.035 min⁻¹; IC50 [9]: 0.0007 µM
Cc1ncc(NC(=O)c2cccc(C(F)(F)F)c2)cc1-c1cnc(OC2CCOCC2)c(N2CCOCC2)c1 | – | – | 94 µL/min/mg | – | – | – | – | – | – | remaining at 3 h, 10 µM [13]: 44%; Stability [14]: 36%; Drug metabolism [15]: < 1%; remaining at 3 h, 10 µM [16]: 74%; Drug metabolism [17]: 20%
Cc1ncc(NC(=O)c2cccc(C(F)(F)F)c2)cc1-c1c[nH]c(=O)c(N2CCOCC2)c1 | 430 nm/s | 55 µM (≈ 25.2 µg/mL) | 9.4 µL/min/mg | 3.91 µM | Active | Active | Active | 3 nm/s | – | –
Cc1ncc(NC(N)=O)cc1-c1cnc(OC2CCOCC2)c(N2CCOCC2)c1 | – | – | – | – | Active | Active | Active | – | – | –
